# Screens deposited in PubChem by The Scripps Research Institute Molecular Screening Center.
# OX1R antag-1 – antagonists of human orexin 1 receptor (OX1R); actives 1.8% (n = 330,000); inhibition, % at 6.6 µM; OX1R-expressing cells, FRET antagonist read-out; in the data active = inhibition mostly above about 38%, no sharp cut-off; inactive = mostly below about 40%;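 note: 0% = agonist challenge alone and 100% = reference antagonist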
# Target sequence (O43613 whole entry, looked up): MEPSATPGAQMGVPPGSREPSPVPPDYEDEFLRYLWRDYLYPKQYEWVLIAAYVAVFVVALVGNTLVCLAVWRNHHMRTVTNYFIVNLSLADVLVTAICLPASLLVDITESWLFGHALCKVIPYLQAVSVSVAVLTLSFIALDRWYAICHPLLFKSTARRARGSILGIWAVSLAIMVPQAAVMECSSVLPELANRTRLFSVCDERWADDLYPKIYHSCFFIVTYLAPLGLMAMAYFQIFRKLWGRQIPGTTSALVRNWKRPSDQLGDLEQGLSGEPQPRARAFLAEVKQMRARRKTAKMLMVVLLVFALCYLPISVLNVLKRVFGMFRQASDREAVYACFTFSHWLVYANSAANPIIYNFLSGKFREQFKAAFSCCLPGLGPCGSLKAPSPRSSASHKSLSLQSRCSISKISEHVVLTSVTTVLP
# TAAR1 agonist – agonists of human TAAR1. Q96RJ0. activation, % at 3 µM. actives 0.99% (n = 360,000). CHO RD-HGA16 TAAR1, Fluo-8 calcium fluorescence; vehicle wells 0%, saturating PEA agonist 100%;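 active = activation above the mean activation of all test compounds in the run plus 3 SD, cut at about 38% in these data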
#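 test system = CHO RD-HGA16 cells carrying human TAAR1 plus Gα16 | schedule = 17-24 h seeding, 75 min 37 °C dye, 30 min RT | compound dosing = 3 µM single concentration | control set = DMSO and PEA EC100 | replicates = n 1 | signal = Fluo-8 fluorescence, 5 s baseline then 140 s kinetic read | measure = percent activation vs PEA EC100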
# TAAR1 antagonist – human TAAR1 antagonism; inhibition, % at 3 µM; actives 1.5% (n = 360,000); CHO RD-HGA16 TAAR1, Fluo-8 calcium fluorescence, antagonist;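 active = inhibition above a per-plate cutoff, the mean inhibition of test compounds on that plate plus 3 SD, cut at about 49% in these data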;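 note: 0% = DMSO plus EC80 beta-PEA response and 100% = DMSO alone without agonist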
#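 Test system: CHO RD-HGA16 cells bearing hTAAR1 | Reagent: β-PEA, EC80 | Compound dosing: 3 µM, single point | Schedule: Dye loading 75 min at 37 °C, then 30 min room temperature | Signal: Calcium fluorescence with Fluo-8 | Evaluation: Percent inhibition of PEA-evoked calcium signal, max/basal emission ratio | Control set: DMSO-only wells and EC80 β-PEA-stimulated wells | Repeats: Singlicate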
# CHO parental Ca – counter-screen for OX1R antagonists: effect in parental CHO cells | parental CHO-K1, ATP-induced calcium, Fluo-8 fluorescence | inhibition, % at 5.6 µM | actives 0.63% (n = 330,000) | AID 463079;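 active = inhibition above that plate's mean sample inhibition plus 3 SD, cut at about 26% in these data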;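 note: 0% = ATP-challenged DMSO wells and 100% = DMSO wells without ATP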
#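 Assay system: parental CHO cells; Read-out basis: percent inhibition of ATP-evoked calcium rise, normalized to controls; Benchmarks: ATP and no-ATP DMSO wells; Compound dosing: single nominal dose of 5.6 µM per compound; Signal: Fluo-8 calcium dye fluorescence; Also added: ATP as calcium-mobilizing challenge; Repeats: singlicate.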
# OX1R antag-2 – blocks the human orexin 1 receptor. AID 434989. actives 0.43% (n = 330,000). inhibition, % at 5 µM. O43613. CHO/OX1R cells, Fluo-8 calcium fluorescence, orexin A;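 active = inhibition above its plate's threshold, mean inhibition of all tested compounds on the plate plus 3 SD, cut at about 37% in these data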;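 note: 0% = orexin A challenge wells and 100% = SB-334867-A antagonist wells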
# GPR7 antagonist – blocks human GPR7 receptor signaling. P48145. GPR7-expressing cells, fluorescence antagonist assay. inhibition, % at 4.4 µM. actives 1.1% (n = 290,000). AID 1861; in the data active = inhibition above about 16%, passing the limit was not always enough;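 note: cells stimulated with the agonist NPW; 0% = agonist with vehicle and 100% = vehicle without agonist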
# * hit, by the source's call; . = no result shown. Most compounds without a hit are left out; they make up all but 4.6% or so of the library.
SMILES,OX1R antag-1,TAAR1 agonist,TAAR1 antagonist,CHO parental Ca,OX1R antag-2,GPR7 antagonist
COCCNc1nc2cc(-c3ccc(C)cc3)sc2c(=O)n1C,.,0,-24,.,.,.
O=[N+]([O-])c1ccc2nc(NN=Cc3ccc(O)cc3)sc2c1,.,12,51*,.,.,.
COc1ccc(CNC(=O)CSc2nc(SC)ns2)cc1,11,-2,6,98*,-21,-3
O=S1(=O)c2cccc3cccc(c23)N1Cc1nnc(-c2ccccc2Br)o1,72,12,29,32*,11,1
CCC1CCCCN1C(=O)COC(=O)c1cc(=O)[nH]c2ccccc12 (stereo unspecified),25*,8,0,-19,1,.
O=C(O)CCc1ccc(S(=O)(=O)NCCc2ccccc2)cc1,4,37*,24,1,-11,-3
CCC(=O)Nc1ccc(N2CCN(C(=O)c3cccs3)CC2)cc1,29,4,0,-3,-5,-19
Cc1ccc(-n2nnnc2SCC(=O)NC(C(=O)O)(c2ccccc2)c2ccccc2)cc1C,57*,1,10,-14,-13,-4
COc1cccc(C=C2SC(=S)N(Cc3ccco3)C2=O)c1OC,.,3,-6,.,.,.
O=C(COC(=O)c1cccc([N+](=O)[O-])c1)c1ccc(OCc2ccccc2)cc1,5,1,-2,53*,53*,3
CCCCOC(=O)C[N+](C)(C)CCOC1CC2CCC1(C)C2(C)C (stereo unspecified),8,13,2,-1,-21,-2
C[C@H]1Cn2cnc(C(=O)N3CCN(c4ccccc4)CC3)c2C(=O)N1,.,-1,5,.,.,.
CCN(CC)C(=O)c1cc([N+](=O)[O-])cc2c1-c1ccc([N+](=O)[O-])cc1C2=C(C#N)C#N,71*,2,-9,-15,-27,-6
CCOc1ccc(CCNC(=O)CN(C)S(=O)(=O)c2cccc3nsnc23)cc1OCC,25,9,0,-25,-20,-9
CCCCN(C)CCCNC(=O)CN1C(=O)COc2ccc(S(=O)(=O)N3CCOCC3)cc21,18,4,-15,7,-9,-9
O=C(O)c1ccccc1C(=O)NCCCCCCNC(=O)c1ccccc1C(=O)O,0,2,4,-9,-13,-16
O=C1C(C=Nc2ccccc2O)=C(O)c2ccccc21,59*,8,18,-17,6,15
COc1ccc(C(=O)Nc2ccccc2C(=O)O)cc1Cl,18,15,-32,3,-2,6
NS(=O)(=O)c1ccc(OCCCN2CCC(C(O)(c3ccccc3)c3ccccc3)CC2)cc1,.,6,-4,.,.,.
COc1cc(OC)cc(C(=O)Nc2nc(CC(=O)NCc3ccccc3OC)cs2)c1,13,6,56*,-22,-30,.
COc1ccc(CC(=O)NCc2nnc(SCC(=O)Nc3ccccc3)n2C)cc1,14,1,-4,-7,-4,-12
NS(=O)(=O)c1ccc(NC(=O)COC(=O)C2CC2)cc1,5,1,-6,-4,0,.
Cn1c2ccccc2c2cc(/C=N/NC(=O)c3cc(O)cc(O)c3)ccc21,74*,1,-24,-8,14,-16
CCCCn1nc(C(=O)Nc2ccc(-n3cnnn3)cc2)c2ccccc2c1=O,5,24,52*,-14,-16,.
C[C@H](CO)N1C[C@H](C)[C@@H](CN(C)C(=O)NC2CCCCC2)OCc2cn(nn2)CCCC1=O,.,1,-6,.,.,.
SMILES,OX1R antag-1,TAAR1 agonist,TAAR1 antagonist,CHO parental Ca,OX1R antag-2,GPR7 antagonist
CCOc1ccc2[nH]c(C(=O)N/N=C/c3cc(OC)c(OC)c(OC)c3)cc2c1,3,15,43,-11,-23,-12
COC(=O)Cn1cnc2c(Cl)nc(F)nc21,11,3,-13,-20,6,.
O=C(N[C@@H](Cc1cccnc1)C(=O)N1CCC[C@H]1C(=O)NC1CCCC1)C1CCCC1,.,0,-3,.,.,.
COc1ccc(NS(=O)(=O)c2ccc(C(=O)N(C)Cc3cccs3)cc2)cc1,.,45*,34,.,.,.
Cn1ncc2c(Nc3cccc(Cl)c3)nc(Nc3cccc(Cl)c3)nc21,8,-1,1,-22,-24,-24
COc1cc2c(cc1NC(=O)COc1ccccc1OC)oc1ccccc12,-2,1,12,-2,-4,-12
COc1ccccc1N(C)S(=O)(=O)c1ccc(C(=O)Nc2ccncc2)cc1,35,9,40,-7,-17,.
CCCc1nnc2n1N=C(c1ccc([N+](=O)[O-])cc1)CS2,45*,6,-29,10,-21,-12
COc1cccc(-c2cnc3c(NC=O)cc(-c4cccc(NC(C)=O)c4)cn23)c1,.,9,55*,.,.,.
Cn1cccc1CN1CCC[C@]2(N[C@H](c3ccc(C(F)(F)F)cc3)[C@@H]3C(=O)N(Cc4ccccc4)C(=O)[C@@H]32)C1=O,.,-2,-1,.,.,.
c1ccc(Nc2nc(-c3ccccc3)ns2)cc1,49*,9,17,-3,-13,-8
CCCCN(C(=O)c1ccc([N+](=O)[O-])s1)c1c(N)n(CC(C)C)c(=O)[nH]c1=O,29,0,-9,-1,-8,.
COC(=O)C(Cc1ccc(OC(=O)c2ccccc2C)cc1)N1Cc2ccccc2C1=O (stereo unspecified),41,15,52*,29,-5,2
C=CCN1C(=O)S/C(=C/c2ccsc2)C1=O,5,2,-8,3,-15,-9
COc1cc(CN2C[C@@H](CO)O[C@@H](n3cnc4c(Nc5ccccc5)ncnc43)C2)cc(OC)c1OC,.,15,60*,.,.,.
NC(=O)c1ccc(N2CCCCCC2)c([N+](=O)[O-])c1,11,8,10,1,-5,-17
COC(=O)CN1C(=S)N(C)C(=O)/C1=C/c1cccs1,9,0,-18,2,-3,3
O=C(CNC(=O)c1cccc(F)c1)N/N=C/c1ccc([N+](=O)[O-])s1,50*,3,-31,-5,-8,5
N#Cc1c2n(c(=S)n(-c3ccc(OC(F)F)cc3)c1=O)CCCCC2,6,20,16,-4,13,17*
